Measured values published in article PMC7986169 (Clinical Pharmacology in Drug Development, 2021).
“And” between values parts separate entries of the source, which are not always exact repeats. Equal entries are not always repeated. Where two headings read alike, the source gives them in different places.

How the values were obtained:
[1] = cited from earlier work
[2] = cited from earlier work; remark: listed apart in the source
JAK1 = conditions: in vitro assays; cited from earlier work
[3] = Population pharmacokinetic analysis; type: in vivo, human
How it was run: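 Oral dosing at 0.5–15 mg twice daily in UC patients, excluding creatinine clearance <40 mL/min. Predose and postdose plasma samples were stored at about –20°C and assayed by a validated method (LOQ 0.100 ng/mL). One-compartment model with first-order absorption, with or without lag. Exponential IIV on CL/F and V/F; IOV on Ka. Separate proportional residual errors for >8 h and ≤8 h postdose. FOCE with interaction; nonparametric bootstrap, 1000 runs.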

[4] = final model, table: estimate (RSE%), text: estimate (95%CI bootstrap)
[5] = fraction of the reference category (male)

SMILES: C[C@@H]1CCN(C(=O)CC#N)C[C@@H]1N(C)c1ncnc2[nH]ccc12 [tofacitinib]
- AUC higher than in healthy individuals ([1]; mild renal impairment): 37%
- AUC higher than in healthy individuals ([1]; moderate renal impairment): 43%
- AUC higher than in healthy individuals ([1]; severe renal impairment): 123%
- Share of clearance due to renal elimination [2]: 30%
- Mean terminal-phase half-life (t½) ([2]; healthy volunteers): approximately 3.2 h
- Time of peak plasma concentration after oral administration ([2]; healthy volunteers): approximately 1 hour (h)
- Share of clearance via hepatic metabolism ([2]; primarily via cytochrome P450 3A4): 70%
- Inhibitory potency for JAK1 (JAK1): potent inhibitor
- CL/F, typical estimate ([3]; base model): 25.0 L/h
- IIV (%CV) for CL/F ([3]; base model): 25.2%
- IOV (%CV) for Ka ([3]; base model): 192.4%
- Ka ([3]; base model): 9.9 h⁻¹
- V/F, typical estimate ([3]; base model): 111 L
- CL/F, bootstrap median ([3]; bootstrap of final model): 26.3 L/h
- IIV for CL/F, bootstrap ([3]; bootstrap of final model): 22.2%
- Ka, bootstrap median ([3]; bootstrap of final model): 9.86 h⁻¹
- Lag time, bootstrap median ([3]; bootstrap of final model): 0.236 (NA) h
- V/F, bootstrap median ([3]; bootstrap of final model): 115.5 (NA) L
- IOV for Ka, bootstrap ([3]; bootstrap of final model, IOV instead of IIV (footnote b)): 191.9%
- Dose proportionality of exposure ([3]; dose range 0.5-15 mg twice daily): dose‐proportional increase
- Lower CL/F, Asian compared with non-Asian patients ([3]; final model prediction): 6.8%
- Lower CL/F, baseline creatinine clearance 60 mL/min compared to 108.7 mL/min ([3]; final model prediction): 19%
- Lower CL/F, females compared with males ([3]; final model prediction): 13.2%
- Lower V/F, female compared with male patients ([3]; final model prediction): 15.5%
- Lower V/F, patient aged 80 years compared with 40 years ([3]; final model prediction): 7.7%
- Lower V/F, patient weighing 53 kg relative to 72.0 kg ([3]; final model prediction, 10th percentile of weight): approximately 16.4%
- Higher V/F, patient weighing 95 kg relative to 72.0 kg ([3]; final model prediction, 90th percentile of weight): ~17.6%
- CL/F (apparent oral clearance), typical estimate ([3]; final model, reference individual: non-Asian male, 72.0 kg, 40.0 years, baseline creatinine clearance 108.7 mL/min, table: estimate (RSE%), text: estimate (95%CI bootstrap)): 26.3 L/h and 26.3 (25.5–27.2) L/h and 26.3 (1.2) L/h
- IIV (%CV) for CL/F ([3]; final model, table: IIV (RSE%)): 22% and 22.2% and 22.2 (7.7) %
- IOV (%CV) for Ka ([3]; final model, table: IOV (RSE%)): 191.8% and 191.8 (7.0) %
- Ka (first-order absorption rate constant), typical estimate [3, 4]: 9.9 (7.1) h^−1
- Lag time [3, 4]: 0.236 (0.52) h
- Covariate parameter estimate: Female on CL/F [3, 5]: 0.868
- Covariate parameter estimate: Female on V/F [3, 5]: 0.845
- Covariate parameter estimate: Asian on CL/F ([3]; fraction of the reference category (non-Asian)): 0.932
- Vd/F ([3]; human, plasma, oral): 116 L
- half-life ([3]; human, plasma, oral, Derived elimination half-life (t½), final model, patients with UC): 3.05 h
- half-life ([3]; human, plasma, oral, Derived elimination t½, base model): ~3.05 h
- Covariate parameter estimate: Age on V/F ([3]; power function exponent, normalized to 40.0 years): –0.116
- Covariate parameter estimate: Body weight on V/F ([3]; power function exponent, normalized to 72.0 kg): 0.585
- Covariate parameter estimate: BCCL on CL/F ([3]; power function exponent, normalized to 108.7 mL/min): 0.354
